A word on the LD50: it is the dose expected to kill half of the subjects tested. A higher LD50 goes with lower toxicity. By inhibition in vivo is commonly meant the change of the read-out against control, counted positive when it falls. What is called ED50 is the dose that gives a 50% effect, or the effect in half of the subjects.

In ChEMBL document CHEMBL3227987, “A new nonsteroidal analgesic-antiinflammatory agent. Synthesis and activity of 4-ethoxy-2-methyl-5-morpholino-3(2H)-pyridazinone and related compounds” (J Med Chem, 1979) one finds LD50, inhibition in vivo and ED50 data, which are given here for 35 molecules.

Tested on in one series: not listed separately
Briefly: Acute toxicity in ip dosed ddY mouse measured after 72 hrs. Particulars: in vivo. It counts as organism-based.
Molecule `Cn1ncc(N2CCOCC2)c(Cl)c1=O` yielded a 50% lethal dose (LD50) at 72 h of 75 mg/kg.
Still for that read-out and setting: the same measure for `CCOc1c(NC)cnn(C)c1=O`: 400 mg/kg; for `CCOc1c(N(C)C)cnn(C)c1=O`: 305 mg/kg; for `COc1c(N2CCOCC2)cnn(C)c1=O`: 600 mg/kg.
The same measure, in the same setting: the same measure for `CCCOc1c(N2CCOCC2)cnn(C)c1=O`: 500 mg/kg; for `CCCCOc1c(N2CCOCC2)cnn(C)c1=O`: 440 mg/kg; for `CCCCCOc1c(N2CCOCC2)cnn(C)c1=O`: 420 mg/kg.
As for `CCOc1c(N2CCOCC2)cnn(CC)c1=O`, the LD50 at 72 h worked out at 380 mg/kg.
The same measure, in the same setting: the same measure for `C=CCn1ncc(N2CCOCC2)c(OCC)c1=O`: 550 mg/kg; for `Cc1c(N(C)C)c(=O)n(-c2ccccc2)n1C` [AMINOPYRINE]: 420 mg/kg.
Same read-out and setting: the same measure for `CCOc1c(N2CCOCC2)cnn(C)c1=O` [EMORFAZONE]: 700 mg/kg; for `CCCCC1C(=O)N(c2ccccc2)N(c2ccccc2)C1=O` [PHENYLBUTAZONE]: 420 mg/kg.

Another series relates to Rattus norvegicus. As to the kind of experiment: Antiinflammatory activity in Wistar rat assessed as inhibition of carrageenan-induced paw edema at 50 mg/kg, po pretreated for 30 mins followed by carrageenan challenge measured after 3 hrs relative to control. It counts as functional.
Settings: not given
In short, it runs like this:
(§1)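 Male Wistar rats (120-150 g), six per group, dosed orally with compound suspended in 1% gum arabic; 30 min later 0.1 mL 1% carrageenan injected sc into hind paw plantar surface. Edema measured at 3 h; percent inhibition calculated against carrageenan-only animals.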
Turning to `C=CCOc1c(N2CCOCC2)cnn(C)c1=O`, the inhibition in vivo at 50 mg/kg came out at 5.2%.
Still for that read-out and setting: the same measure for `Cn1ncc(Cl)c(Cl)c1=O`: -8.9%; for `Cn1ncc(N2CCOCC2)c(Cl)c1=O`: 32.2%.
The same measure, in the same setting: the same measure for `Cn1ncc(N2CCOCC2)c(O)c1=O`: 8.2%; for `CCOc1c(NC)cnn(C)c1=O`: 4.5%.
The same measure, in the same setting: as for `CCCNc1cnn(C)c(=O)c1OCC`, the figure is 8%.
On to `CCOc1c(N(C)C)cnn(C)c1=O`, for which the inhibition in vivo at 50 mg/kg was 30.7%.
Still for that read-out and setting: as for `CCOc1c(N(CC)CC)cnn(C)c1=O`, the figure is 1.7%; as for `C=CCN(CC=C)c1cnn(C)c(=O)c1OCC`, -5.2%.
Same read-out and setting: the same measure for `CCOc1c(N2CCSCC2)cnn(C)c1=O`: 6.2%.
Take `CCOc1c(N2CCCCC2)cnn(C)c1=O`: the inhibition in vivo at 50 mg/kg is -5.4%.
Same read-out and setting: the same measure for `CCOc1c(N2CCCC2)cnn(C)c1=O`: -2.3%; for `CCOc1c(N2CCN(C)CC2)cnn(C)c1=O`: 10.2%; for `COc1c(N2CCOCC2)cnn(C)c1=O`: 23.2%.
Regarding `CCCOc1c(N2CCOCC2)cnn(C)c1=O`, the inhibition in vivo at 50 mg/kg was found to be 32.4%.
Same read-out and setting: the same measure for `CCCCOc1c(N2CCOCC2)cnn(C)c1=O`: -2.8%; for `CCCCCOc1c(N2CCOCC2)cnn(C)c1=O`: 2.4%; for `CCOc1c(N2CCOCC2)cnn(CC)c1=O`: 25.4%.
Still for that read-out and setting: the same measure for `CCCn1ncc(N2CCOCC2)c(OCC)c1=O`: 3.5%; for `CCOc1c(N2CCOCC2)cnn(C(C)C)c1=O`: 2.1%.
The same measure, in the same setting: as for `C=CCn1ncc(N2CCOCC2)c(OCC)c1=O`, the figure is 1.2%; as for `Cc1c(N(C)C)c(=O)n(-c2ccccc2)n1C` [AMINOPYRINE], 25%; as for `CCOc1c(N2CCOCC2)cnn(C)c1=O` [EMORFAZONE], 38.8%.
In the case of `CCCCC1C(=O)N(c2ccccc2)N(c2ccccc2)C1=O` [PHENYLBUTAZONE], the inhibition in vivo at 50 mg/kg amounted to 35%.

The next series has as its system Mus musculus. As to the kind of experiment: Analgesic activity in sc dosed ddY mouse assessed as inhibition of acetic acid-induced abdominal stretching pretreated for 30 mins followed by acetic acid challenge measured for 5 to 20 mins. The format is functional. Particulars: Abdomen. Summed up:
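Compound suspended in 1% gum arabic, given sc to mice; 30 min later 0.6% acetic acid ip at 0.1 mL/10 g body weight. Mouse counted protected if no stretching from 5 to 20 min after acid; ED50 by Litchfield–Wilcoxon method.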
With `C=CCOc1c(N2CCOCC2)cnn(C)c1=O`, the ED50 came out at 90 mg/kg.
Still for that read-out and setting: as for `Cn1ncc(Cl)c(Cl)c1=O`, the figure is above 100 mg/kg; as for `Cn1ncc(N2CCOCC2)c(Cl)c1=O`, 35 mg/kg; as for `Cn1ncc(N2CCOCC2)c(O)c1=O`, above 100 mg/kg.
Same read-out and setting: the same measure for `Cn1ncc(O)c(Cl)c1=O`: above 100 mg/kg.
Still for that read-out and setting: the same measure for `CCOc1c(NC)cnn(C)c1=O`: 55 mg/kg.
With `CCCNc1cnn(C)c(=O)c1OCC`, the 50% effective dose (ED50) amounted to 72 mg/kg.
The same measure, in the same setting: as for `CCOc1c(N(C)C)cnn(C)c1=O`, the figure is 86 mg/kg.
Still for that read-out and setting: as for `CCOc1c(N(CC)CC)cnn(C)c1=O`, the figure is 70 mg/kg; as for `C=CCN(CC=C)c1cnn(C)c(=O)c1OCC`, 82 mg/kg; as for `CCOc1c(N2CCSCC2)cnn(C)c1=O`, above 100 mg/kg.
As for `CCOc1c(N2CCCCC2)cnn(C)c1=O`, the ED50 was 86 mg/kg.
The same measure, in the same setting: the same measure for `CCOc1c(N2CCCC2)cnn(C)c1=O`: above 100 mg/kg; for `CCOc1c(N2CCN(C)CC2)cnn(C)c1=O`: 82 mg/kg.
On the same count and under the same terms, as for `CCOc1c(Nc2ccccc2)cnn(C)c1=O`, the figure is 36 mg/kg.
The same measure, in the same setting: the same measure for `COc1c(N2CCOCC2)cnn(C)c1=O`: 72 mg/kg.
In the case of `CCCOc1c(N2CCOCC2)cnn(C)c1=O`, the 50% effective dose (ED50) came to 23 mg/kg.
Same read-out and setting: as for `CC(C)Oc1c(N2CCOCC2)cnn(C)c1=O`, the figure is 86 mg/kg; as for `CCCCOc1c(N2CCOCC2)cnn(C)c1=O`, 41 mg/kg.
On the same count and under the same terms, as for `CCCCCOc1c(N2CCOCC2)cnn(C)c1=O`, the figure is 29 mg/kg; as for `CCOc1c(N2CCOCC2)cnn(CC)c1=O`, 95 mg/kg; as for `CCCn1ncc(N2CCOCC2)c(OCC)c1=O`, above 100 mg/kg.
On the same count and under the same terms, the same measure for `CCOc1c(N2CCOCC2)cnn(C(C)C)c1=O`: above 100 mg/kg.
`CCCCn1ncc(N2CCOCC2)c(OCC)c1=O`: the ED50 was above 100 mg/kg.
Same read-out and setting: the same measure for `C/C=C/n1ncc(N2CCOCC2)c(OCC)c1=O`: above 100 mg/kg; for `C=CCn1ncc(N2CCOCC2)c(OCC)c1=O`: 18 mg/kg; for `CCOc1c(N2CCOCC2)cn[nH]c1=O`: above 100 mg/kg.
In the case of `CCOc1ccnn(C)c1=O`, the ED50 was above 100 mg/kg.
For the molecule `Cn1ncccc1=O`, the ED50 turned out to be 65 mg/kg.
`O=c1cccn[nH]1`: the ED50 is above 100 mg/kg.
Same read-out and setting: as for `Cn1ncc(N2CCOCC2)cc1=O`, the figure is above 100 mg/kg; as for `Cc1c(N(C)C)c(=O)n(-c2ccccc2)n1C` [AMINOPYRINE], 46 mg/kg.
Same read-out and setting: as for `CCOc1c(N2CCOCC2)cnn(C)c1=O` [EMORFAZONE], the figure is 41 mg/kg; as for `CCCCC1C(=O)N(c2ccccc2)N(c2ccccc2)C1=O` [PHENYLBUTAZONE], above 100 mg/kg.
Regarding `c1ccnnc1` [PYRIDAZINE], the 50% effective dose (ED50) is above 100 mg/kg.

For a further series, the system named is Rattus norvegicus. Briefly: Antiinflammatory activity in Wistar rat assessed as inhibition of carrageenan-induced paw edema at 25 mg/kg, po pretreated for 30 mins followed by carrageenan challenge measured after 3 hrs relative to control.
Settings: not given
It counts as functional. In short, it runs like this: as §1
A general note: The carrageenan paw model is a standard test of acute inflammation.
In the case of `Cn1ncc(N2CCOCC2)c(Cl)c1=O`, the inhibition in vivo at 25 mg/kg was determined as 15.2%.
Same read-out and setting: as for `CCOc1c(NC)cnn(C)c1=O`, the figure is -1.1%; as for `CCCNc1cnn(C)c(=O)c1OCC`, 2%.
In the case of `CCOc1c(N(C)C)cnn(C)c1=O`, the inhibition in vivo at 25 mg/kg worked out at 27.5%.
Same read-out and setting: the same measure for `COc1c(N2CCOCC2)cnn(C)c1=O`: 11%.
On the same count and under the same terms, the same measure for `CCCOc1c(N2CCOCC2)cnn(C)c1=O`: 4.5%.
The same measure, in the same setting: the same measure for `CCOc1c(N2CCOCC2)cnn(CC)c1=O`: 8.3%; for `Cc1c(N(C)C)c(=O)n(-c2ccccc2)n1C` [AMINOPYRINE]: 11%.
As for `CCOc1c(N2CCOCC2)cnn(C)c1=O` [EMORFAZONE], the inhibition in vivo at 25 mg/kg was determined as 20.2%.
Same read-out and setting: as for `CCCCC1C(=O)N(c2ccccc2)N(c2ccccc2)C1=O` [PHENYLBUTAZONE], the figure is 18%.

The next series concerns Rattus norvegicus. Briefly: Antiinflammatory activity in Wistar rat assessed as inhibition of carrageenan-induced paw edema at 100 mg/kg, po pretreated for 30 mins followed by carrageenan challenge measured after 3 hrs relative to control.
Settings: not given
It counts as functional. Summed up: as §1
For `C=CCOc1c(N2CCOCC2)cnn(C)c1=O`, the inhibition in vivo at 100 mg/kg stood at 17.4%.
On the same count and under the same terms, the same measure for `Cn1ncc(Cl)c(Cl)c1=O`: 23.2%; for `Cn1ncc(N2CCOCC2)c(Cl)c1=O`: 38.9%; for `Cn1ncc(N2CCOCC2)c(O)c1=O`: 16.6%.
The same measure, in the same setting: the same measure for `Cn1ncc(O)c(Cl)c1=O`: -5.8%; for `CCOc1c(NC)cnn(C)c1=O`: 31.1%; for `CCCNc1cnn(C)c(=O)c1OCC`: 38%.
Still for that read-out and setting: the same measure for `CCOc1c(N(C)C)cnn(C)c1=O`: 49.5%.
Consider `CCOc1c(N(CC)CC)cnn(C)c1=O`, for which the inhibition in vivo at 100 mg/kg is 32.5%.
On the same count and under the same terms, as for `C=CCN(CC=C)c1cnn(C)c(=O)c1OCC`, the figure is 12.9%.
Still for that read-out and setting: the same measure for `CCOc1c(N2CCSCC2)cnn(C)c1=O`: 11.8%; for `CCOc1c(N2CCCCC2)cnn(C)c1=O`: 14.1%.
Consider `CCOc1c(N2CCCC2)cnn(C)c1=O`, for which the inhibition in vivo at 100 mg/kg turned out to be 23%.
Consider `CCOc1c(N2CCN(C)CC2)cnn(C)c1=O`, for which the inhibition in vivo at 100 mg/kg was determined as 12.3%.
Same read-out and setting: as for `CCOc1c(Nc2ccccc2)cnn(C)c1=O`, the figure is 4.9%.
On to `COc1c(N2CCOCC2)cnn(C)c1=O`, for which the inhibition in vivo at 100 mg/kg was 43.4%.
Still for that read-out and setting: the same measure for `CCCOc1c(N2CCOCC2)cnn(C)c1=O`: 34.9%.
The same measure, in the same setting: the same measure for `CC(C)Oc1c(N2CCOCC2)cnn(C)c1=O`: 7.2%; for `CCCCOc1c(N2CCOCC2)cnn(C)c1=O`: 28.8%.
Consider `CCCCCOc1c(N2CCOCC2)cnn(C)c1=O`, for which the inhibition in vivo at 100 mg/kg was determined as 20.7%.
Still for that read-out and setting: the same measure for `CCOc1c(N2CCOCC2)cnn(CC)c1=O`: 58.4%.
The same measure, in the same setting: as for `CCCn1ncc(N2CCOCC2)c(OCC)c1=O`, the figure is 32.4%.
On the same count and under the same terms, the same measure for `CCOc1c(N2CCOCC2)cnn(C(C)C)c1=O`: 22.2%.
With `CCCCn1ncc(N2CCOCC2)c(OCC)c1=O`, the inhibition in vivo at 100 mg/kg was 18.3%.
The same measure, in the same setting: as for `C/C=C/n1ncc(N2CCOCC2)c(OCC)c1=O`, the figure is 3.1%.
Same read-out and setting: the same measure for `C=CCn1ncc(N2CCOCC2)c(OCC)c1=O`: 23.5%; for `CCOc1c(N2CCOCC2)cn[nH]c1=O`: 9.2%.
On the same count and under the same terms, as for `CCOc1ccnn(C)c1=O`, the figure is -12.2%.
Consider `Cn1ncccc1=O`, for which the inhibition in vivo at 100 mg/kg worked out at 4.5%.
Same read-out and setting: the same measure for `O=c1cccn[nH]1`: 6.3%; for `Cn1ncc(N2CCOCC2)cc1=O`: -5.6%.
On to `Cc1c(N(C)C)c(=O)n(-c2ccccc2)n1C` [AMINOPYRINE], for which the inhibition in vivo at 100 mg/kg amounted to 48.2%.
Same read-out and setting: as for `CCOc1c(N2CCOCC2)cnn(C)c1=O` [EMORFAZONE], the figure is 55%; as for `CCCCC1C(=O)N(c2ccccc2)N(c2ccccc2)C1=O` [PHENYLBUTAZONE], 40.6%.
Still for that read-out and setting: the same measure for `c1ccnnc1` [PYRIDAZINE]: -2.4%.
